These results are taken from ChEMBL document CHEMBL1124895, “Synthesis and biological evaluation of some cyclic phosphoramidate nucleoside derivatives” (1990).

What all share (assay type): functional
A short description of experiment [1]: Antiviral Activity against herpes simplex virus-1 (McIntyre) in rabbit kidney cell. Conditions: Oryctolagus cuniculus.
Experiment [2] has as its system FM3A. Kind of experiment: Inhibitory activity against FM3A TK- cell line. Conditions: Mus musculus, read-out: ID50 (the source's name). The procedure, abridged:
(§1)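 Tumour cells, (5-7.5) × 10^4 per well in growth medium, exposed to varying compound concentrations and allowed to proliferate 48 or 72 h at 37 °C in humidified CO2 atmosphere; cell counts by Coulter counter; value is 50% inhibitory dose. FM3A TK- and TK-/HSV-2 TK+ lines derived from FM3A/0 and grown in the same medium.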

The test system of the next experiment is MOLT-4F. Kind of experiment: Inhibitory activity against Molt/4F cell line. Conditions: Homo sapiens, read-out: ID50 (the source's name). The procedure, abridged: as §1
The next experiment concerns L1210. Kind of experiment: Inhibitory activity against L1210 cell line. Conditions: Mus musculus, read-out: ID50 (the source's name). The method in brief: as §1
The nature of experiment [3]: Antiviral Activity against herpes simplex virus-1 (KOS) in rabbit kidney cell. Conditions: Oryctolagus cuniculus.
Experiment [4] in a line: Antiviral Activity against herpes simplex virus-1 TK- B2006 in rabbit kidney cell. The note with it: Oryctolagus cuniculus.
In experiment [5] the test system is FM3A. Kind of experiment: Inhibitory activity against FM3A/0 cell line. Conditions: Mus musculus, read-out: ID50 (the source's name). The procedure, abridged: as §1
The nature of experiment [6]: Antiviral Activity against vesicular stomatitis virus in rabbit kidney cell. Conditions: Oryctolagus cuniculus.
Experiment [7] can be described thus: Antiviral Activity against herpes simplex virus-2 (G) in rabbit kidney cell. Conditions: Oryctolagus cuniculus.
A short description of experiment [8]: Antiviral Activity against herpes simplex virus-2 (196) in rabbit kidney cell. Conditions: Oryctolagus cuniculus.
Experiment [9] is described as follows: Antiviral Activity against herpes simplex virus-1 (F) in rabbit kidney cell. The note with it: Oryctolagus cuniculus.
Experiment [10] in a line: Antiviral Activity against herpes simplex virus-2 (Lyons) in rabbit kidney cell. The note with it: Oryctolagus cuniculus.
A further experiment concerns Raji. Kind of experiment: Inhibitory activity against Raji cell line. The note with it: Homo sapiens, read-out: ID50 (the source's name). The procedure, abridged: as §1
Experiment [11] can be described thus: Antiviral Activity against herpes simplex virus-1 TK- VMW 1837 in rabbit kidney cell. Conditions: Oryctolagus cuniculus.
Experiment [12] in a line: Antiviral Activity against vaccinia virus in rabbit kidney cell. Conditions: Oryctolagus cuniculus.
Experiment [13] concerns FM3A. Kind of experiment: Inhibitory activity against FM3A TK-/HSV-2 TK+ cell line. The note with it: Mus musculus, […] TK-/HSV-2 TK+; read-out: ID50 (the source's name). The procedure, abridged:
as §1

Experiment [14] deals with Mus musculus. Kind of experiment: Compound was evaluated in nu/nu mice infected with TK- HSV-1 (VMW-1837) to increase the mean survival time when administered intraperitoneally at 100 mg/kg per day after 39 days. The note with it: route intraperitoneal. The procedure, abridged:
(§2)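 Athymic nu/nu mice, 25-30 days old, 15-20 g, inoculated intracutaneously in lumbosacral area with TK- HSV-1 VMW 1837, 10^5 CCID50 in 50 μL; intraperitoneal dosing 100 mg/kg per day, twice daily for 5 days from infection, in carboxymethylcellulose or water. Mean day of lesions/hind-leg paralysis and mean survival recorded over 39 days; survivors counted as 39-day.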

Experiment [15] relates to Mus musculus. Kind of experiment: Tested for the appearance of skin lesions or paralysis of the legs after 52 days when applied topically at 10% after 52 days. The method in brief:
(§3)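 Athymic nu/nu mice, 25-30 days old, 15-20 g, inoculated intracutaneously in lumbosacral area with TK- HSV-1 VMW 1837, 10^5 CCID50 in 50 μL; topical 10% (v/v in DMSO) applied four times daily for 5 days from infection; DMSO placebo. Mean day of lesions/hind-leg paralysis and survival followed 52 days; survivors counted as 52-day.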

The test system of experiment [16] is Mus musculus. Kind of experiment: Tested for the appearance of skin lesions or paralysis of the legs after 39 days when administered intraperitoneally at 100 mg/kg per day. Conditions: route intraperitoneal. The method in brief: as §2
Experiment [17] deals with Mus musculus. Kind of experiment: Compound was evaluated in nu/nu mice infected with TK- HSV-1 (VMW-1837) to increase the mean survival time when applied topically at 10% after 52 days. The method in brief:
as §3

In brackets after ≈: the same amount, converted by molar mass.

For `COC(CC1CN(C)P(=O)(OC[C@H]2O[C@@H](n3cc(/C=C/Br)c(=O)[nH]c3=O)C[C@@H]2O)O1)Sc1ccccc1` (stereo partly specified), the MIC is 0.4 µg/mL (≈ 0.647 µM) in experiment [1]; 0.1 µg/mL (≈ 0.162 µM) in experiment [3]; greater than 400 µg/mL in experiment [4]; greater than 400 µg/mL in [6]; greater than 400 µg/mL in [7]; greater than 400 µg/mL in experiment [8]. Also, the MIC in experiment [9] was 0.1 µg/mL (≈ 0.162 µM); in experiment [10] it was greater than 400 µg/mL; in experiment [11], greater than 400 µg/mL; in experiment [12], no less than 400 µg/mL. In addition, the IC50 with FM3A [2] was 12.4 µg/mL (≈ 20.1 µM); in the experiment on MOLT-4F it was greater than 100 µg/mL; with L1210, greater than 100 µg/mL; with FM3A [5] it was 82 µg/mL (≈ 133 µM); in the experiment with Raji, greater than 100 µg/mL; with FM3A [13], 0.003 µg/mL (≈ 0.00485 µM).
Regarding `O=c1[nH]c(=O)n([C@H]2C[C@H](O)[C@@H](CO)O2)cc1/C=C/Br` [BRIVUDINE], the MIC is 0.01 µg/mL (≈ 0.03 µM) in [1]; 0.02 µg/mL (≈ 0.06 µM) in [3]; 100 µg/mL (≈ 300 µM) in experiment [4]; greater than 400 µg/mL in [6]; 2 µg/mL (≈ 6 µM) in experiment [7]; 100 µg/mL (≈ 300 µM) in experiment [8]. The MIC in experiment [9] was determined as 0.01 µg/mL (≈ 0.03 µM); in [10], 20 µg/mL (≈ 60 µM); in experiment [11] it was 300 µg/mL (≈ 901 µM); in experiment [12], 7 µg/mL (≈ 21 µM). Besides, the IC50 in the experiment with FM3A [2] was 0.31 µg/mL (≈ 0.931 µM); in the experiment with MOLT-4F it was greater than 100 µg/mL; in the experiment with L1210, 22 µg/mL (≈ 66 µM); in the experiment with FM3A [5] it was 9.4 µg/mL (≈ 28.2 µM); in the experiment with Raji it was 73 µg/mL (≈ 219 µM); in the experiment on FM3A [13], 0.0005 µg/mL (≈ 0.0015 µM). Further, the Mean survival time with Mus musculus [14] amounted to 33.8 days; with Mus musculus [17] it was 39.6 days. The Activity in the experiment with Mus musculus [15] turned out to be 8.2; with Mus musculus [16], 10.2.
As to `CN1CC(CC2SCCCS2)OP1(=O)OC[C@H]1O[C@@H](n2cc(/C=C/Br)c(=O)[nH]c2=O)C[C@@H]1O` (stereo partly specified), the MIC was greater than 200 µg/mL in [1]; 200 µg/mL (≈ 342 µM) in [3]; 150 µg/mL (≈ 257 µM) in experiment [4]; greater than 200 µg/mL in experiment [6]; 150 µg/mL (≈ 257 µM) in experiment [7]; greater than 200 µg/mL in [8]. In addition, the MIC is 150 µg/mL (≈ 257 µM) in experiment [9], greater than 200 µg/mL in experiment [10], 300 µg/mL (≈ 513 µM) in [11] and 200 µg/mL (≈ 342 µM) in experiment [12]. For the same molecule, the IC50 in the experiment on FM3A [2] is 32 µg/mL (≈ 54.8 µM); in the experiment with MOLT-4F it was greater than 100 µg/mL; in the experiment on L1210, greater than 100 µg/mL; with FM3A [5], 48 µg/mL (≈ 82.1 µM); in the experiment on Raji, greater than 100 µg/mL; with FM3A [13], 0.018 µg/mL (≈ 0.0308 µM).
In the case of `CN1CCOP1(=O)OCCOCn1cnc2c(O)nc(N)nc21` (stereo unspecified), the IC50 with MOLT-4F, in the experiment with L1210, in the experiment with FM3A [5] and in the experiment with Raji was greater than 100 µg/mL throughout. The MIC in experiment [3] is 0.2 µg/mL (≈ 0.581 µM); in experiment [6], greater than 400 µg/mL; in experiment [7], 0.2 µg/mL (≈ 0.581 µM); in experiment [12], 400 µg/mL (≈ 1160 µM).
For `CN1CCOP1(=O)OC[C@H]1O[C@@H](n2cc(/C=C/Br)c(=O)[nH]c2=O)C[C@@H]1O` (stereo partly specified), the MIC in experiment [1] was 0.04 µg/mL (≈ 0.0885 µM); in experiment [3] it was 0.02 µg/mL (≈ 0.0442 µM); in [4], greater than 400 µg/mL; in [6] it was greater than 400 µg/mL; in experiment [7], 10 µg/mL (≈ 22.1 µM); in experiment [8] it was greater than 400 µg/mL. Besides, the MIC is 0.07 µg/mL (≈ 0.155 µM) in experiment [9], 200 µg/mL (≈ 442 µM) in [10], greater than 400 µg/mL in experiment [11] and 20 µg/mL (≈ 44.2 µM) in [12]. Further, the IC50 in the experiment on FM3A [2] was 1.3 µg/mL (≈ 2.87 µM); with MOLT-4F, greater than 100 µg/mL; in the experiment with L1210, 90 µg/mL (≈ 199 µM); in the experiment on FM3A [5] it was 48 µg/mL (≈ 106 µM); in the experiment on Raji, greater than 100 µg/mL; in the experiment with FM3A [13], 0.0008 µg/mL (≈ 0.00177 µM).
Regarding `Nc1nc2c(ncn2COCCO)c(=O)[nH]1` [ACYCLOVIR], the MIC in experiment [1] was 0.2 µg/mL (≈ 0.888 µM); in experiment [3], 0.2 µg/mL (≈ 0.888 µM); in experiment [4] it was 20 µg/mL (≈ 88.8 µM); in experiment [6], greater than 400 µg/mL; in experiment [7] it was 0.02 µg/mL (≈ 0.0888 µM); in [8], 0.07 µg/mL (≈ 0.311 µM). Further, the MIC was determined as 0.1 µg/mL (≈ 0.444 µM) in experiment [9], 0.1 µg/mL (≈ 0.444 µM) in experiment [10], 10 µg/mL (≈ 44.4 µM) in [11] and 150 µg/mL (≈ 666 µM) in experiment [12]. Moreover, the IC50 in the experiment with FM3A [2] was 0.62 µg/mL (≈ 2.75 µM); in the experiment with MOLT-4F, greater than 100 µg/mL; in the experiment with L1210, 41 µg/mL (≈ 182 µM); with FM3A [5], 17 µg/mL (≈ 75.5 µM); in the experiment with Raji it was greater than 100 µg/mL; in the experiment with FM3A [13], 0.0009 µg/mL (≈ 0.004 µM). The Mean survival time in the experiment with Mus musculus [14] is 30.4 days; with Mus musculus [17], 46.2 days. The Activity is recorded as 40.8 in the experiment on Mus musculus [15] and 17.2 in the experiment on Mus musculus [16].
